The values that follow come from ChEMBL document CHEMBL1817561, “5a-Carba-β-D-glucopyranose derivatives as novel sodium-dependent glucose cotransporter 2 (SGLT2) inhibitors for the treatment of type 2 diabetes” (Bioorg Med Chem, 2011).

SMILES strings stand for the structures. Calls of active or inactive are those of the source. No cut-off for these calls is given here.

The first experiment deals with Mus musculus. The experiment is described as follows: Antidiabetic activity in db/db mouse assessed as reduction of blood glucose level at 100 mg/kg, po after 8 hrs by hexokinase method. The class given is functional, organism-based. The arrangement: dose 100 mg/kg. An outline of the steps:
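Male db/db mice on regular chow; single oral gavage dose of 100 mg/kg as homogeneous suspension in 0.5% carboxymethylcellulose sodium. Blood sampled before dosing and at 1, 2, 4, 6, 8, 10 and 24 h; glucose measured by hexokinase method.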
Consider `CCOC(=O)OC[C@H]1O[C@@H](Oc2ccccc2Cc2ccc(OC)cc2)[C@H](O)[C@@H](O)[C@@H]1O` [SERGLIFLOZIN ETABONATE], for which the outcome was Active. Same read-out and setting: for `COc1ccc(Cc2ccccc2O[C@@H]2C[C@H](CO)[C@@H](O)[C@H](O)[C@H]2O)cc1` the value was “Active”.

Another experiment has as its target T1, Sodium/glucose cotransporter 2 (Homo sapiens, UniProt P31639).
T1 sequence (P31639 whole entry): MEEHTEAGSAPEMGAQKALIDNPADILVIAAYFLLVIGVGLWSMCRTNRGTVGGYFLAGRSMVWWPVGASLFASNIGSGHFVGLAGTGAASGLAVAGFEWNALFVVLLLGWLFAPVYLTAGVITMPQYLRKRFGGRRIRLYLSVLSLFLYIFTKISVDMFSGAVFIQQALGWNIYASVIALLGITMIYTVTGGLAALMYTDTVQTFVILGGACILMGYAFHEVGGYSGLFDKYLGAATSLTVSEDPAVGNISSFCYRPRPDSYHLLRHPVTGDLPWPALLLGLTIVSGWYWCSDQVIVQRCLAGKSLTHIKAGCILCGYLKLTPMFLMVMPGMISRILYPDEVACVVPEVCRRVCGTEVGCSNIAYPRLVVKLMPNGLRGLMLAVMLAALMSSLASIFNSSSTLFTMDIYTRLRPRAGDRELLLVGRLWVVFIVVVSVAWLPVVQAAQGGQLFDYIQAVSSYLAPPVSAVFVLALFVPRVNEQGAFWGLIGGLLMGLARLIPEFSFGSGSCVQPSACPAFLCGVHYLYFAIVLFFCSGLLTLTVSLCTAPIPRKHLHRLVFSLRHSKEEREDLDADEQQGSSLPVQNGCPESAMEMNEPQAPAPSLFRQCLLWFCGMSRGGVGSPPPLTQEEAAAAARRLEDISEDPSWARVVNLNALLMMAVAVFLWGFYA
The experiment is described as follows: Inhibition of human SGLT2 expressed in CHO cells assessed as [14C]AMG uptake after 45 mins. It is filed as cell-based. An outline of the steps:
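Cells incubated 45 min in reaction buffer with compound plus 1 mM AMG containing [14C]AMG; uptake read as radioactivity in cell lysates. IC50 from four-parameter logistic curve fit; means of multiple independent experiments, with phlorizin and reference standard included in every run.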
As usually defined, the IC50 is the concentration that inhibits the measured activity by half. As for `OC[C@H]1C[C@@H](Oc2ccccc2Cc2ccc(F)cc2)[C@H](O)[C@@H](O)[C@@H]1O`, the IC50 came out at 630 nM. `OC[C@H]1C[C@@H](Oc2ccccc2Cc2ccc(Cl)cc2)[C@H](O)[C@@H](O)[C@@H]1O`: the IC50 is 150 nM. For `CCOC(=O)OC[C@H]1O[C@@H](Oc2ccccc2Cc2ccc(OC)cc2)[C@H](O)[C@@H](O)[C@@H]1O` [SERGLIFLOZIN ETABONATE], the IC50 is 260 nM. On the same count and under the same terms, for `OC[C@H]1C[C@@H](Oc2ccccc2Cc2ccccc2)[C@H](O)[C@@H](O)[C@@H]1O` the value was 690 nM.

Turning to `CC(C)c1ccc(Cc2ccccc2O[C@@H]2C[C@H](CO)[C@@H](O)[C@H](O)[C@H]2O)cc1`, the IC50 came to 150 nM. On to `C=Cc1ccc(Cc2ccccc2O[C@@H]2C[C@H](CO)[C@@H](O)[C@H](O)[C@H]2O)cc1`, for which the IC50 was determined as 29 nM. Still for that read-out and setting: for `COc1ccc(Cc2ccccc2O[C@@H]2O[C@H](CO)[C@@H](O)[C@H](O)[C@H]2O)cc1` [SERGLIFLOZIN A] the value was 4.8 nM; for `CCc1ccc(Cc2ccccc2O[C@@H]2C[C@H](CO)[C@@H](O)[C@H](O)[C@H]2O)cc1`, 28 nM.

On to `OC[C@H]1C[C@@H](Oc2ccccc2Cc2ccc(C(F)(F)F)cc2)[C@H](O)[C@@H](O)[C@@H]1O`, for which the IC50 was determined as 120 nM. The same measure, in the same setting: for `CCCc1ccc(Cc2ccccc2O[C@@H]2C[C@H](CO)[C@@H](O)[C@H](O)[C@H]2O)cc1` the value was 120 nM; for `CSc1ccc(Cc2ccccc2O[C@@H]2C[C@H](CO)[C@@H](O)[C@H](O)[C@H]2O)cc1`, 19 nM; for `COc1ccc(Cc2ccccc2O[C@@H]2C[C@H](CO)[C@@H](O)[C@H](O)[C@H]2O)cc1`, 42 nM. Regarding `OC[C@H]1C[C@@H](Oc2ccccc2Cc2ccc(O)cc2)[C@H](O)[C@@H](O)[C@@H]1O`, the IC50 is 290 nM. The same measure, in the same setting: for `Cc1ccc(Cc2ccccc2O[C@@H]2C[C@H](CO)[C@@H](O)[C@H](O)[C@H]2O)cc1` the value was 59 nM; for `OC[C@H]1C[C@@H](Oc2ccccc2Cc2ccc(C3CC3)cc2)[C@H](O)[C@@H](O)[C@@H]1O`, 11 nM. Regarding `CCOc1ccc(Cc2ccccc2O[C@@H]2C[C@H](CO)[C@@H](O)[C@H](O)[C@H]2O)cc1`, the IC50 is 110 nM.
